Published values gathered from unrelated publications.
Lines come from different studies, so protocols differ.
Target: Tyrosine-protein kinase Tec (TEC, Homo sapiens, UniProt P42680)
Sequence (P42680 1-631, as in one of the studies): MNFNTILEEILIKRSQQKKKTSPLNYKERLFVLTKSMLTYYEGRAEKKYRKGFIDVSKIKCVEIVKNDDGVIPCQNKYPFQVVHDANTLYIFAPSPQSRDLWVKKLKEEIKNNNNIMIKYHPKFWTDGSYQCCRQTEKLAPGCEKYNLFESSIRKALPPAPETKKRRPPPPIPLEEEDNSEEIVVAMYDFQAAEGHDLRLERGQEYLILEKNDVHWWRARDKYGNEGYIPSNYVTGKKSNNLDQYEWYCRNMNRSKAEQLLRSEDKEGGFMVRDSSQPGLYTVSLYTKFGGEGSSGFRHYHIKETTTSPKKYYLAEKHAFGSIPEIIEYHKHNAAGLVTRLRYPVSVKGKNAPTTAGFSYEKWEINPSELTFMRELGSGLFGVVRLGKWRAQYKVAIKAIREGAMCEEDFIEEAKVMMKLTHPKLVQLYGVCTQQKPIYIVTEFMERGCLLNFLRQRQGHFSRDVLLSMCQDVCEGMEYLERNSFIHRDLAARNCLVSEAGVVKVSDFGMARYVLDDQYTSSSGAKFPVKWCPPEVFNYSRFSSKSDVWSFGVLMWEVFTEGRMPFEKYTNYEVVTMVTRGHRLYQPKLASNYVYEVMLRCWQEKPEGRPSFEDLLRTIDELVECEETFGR

Structure (SMILES)	test	setting	remaining binding [%]
c1cncc(-c2cccc(Nc3nccc(NC4CCCCC4)n3)c2)c1	binding, competition with immobilised ligand	10 µM	94
CC1CCCN1c1nccc(-c2cnn3ncccc23)n1 (stereo not drawn)	binding	1 µM	100
COc1cnc(Nc2cccc(S(N)(=O)=O)c2)nc1N1CCN(c2ccccc2)C(=O)C1	binding, competition with immobilised ligand	1 µM	100
O=C(Nc1cccnn1)N1CCC(=Cc2cccc(Oc3ccc(C(F)(F)F)cn3)c2)CC1	cell-free assay, competition with immobilised ligand	1 µM	100
CNC(=O)[C@@H]1CC[C@@H](n2c(-c3ccc4cnccc4c3)nc3ccc(C(=O)NCc4cccc(C(N)=O)c4)cc32)C1	binding, competition with immobilised ligand	1 µM	100
c1cnn2ncc(-c3ccnc(N4CCC45COC5)n3)c2c1	binding	1 µM	99
C[C@@H]1CN(c2cc(-c3n[nH]c4ccc(OC5(C)CC5)cc34)ncn2)C[C@H](C)O1	cell-free assay, competition with immobilised ligand	0.1 µM	74
COc1ccnn2ncc(-c3ccnc(N(C)C)n3)c12	binding	1 µM	93
O=C(c1ccc(Nc2nccc(-c3cc4ccccc4s3)n2)cc1)N1CCC(N2CCCC2)CC1	binding, competition with immobilised ligand	1 µM	100
CCS(=O)(=O)c1cc2cc(C[C@@](O)(CC(C)(C)c3ccc(F)cc3C(N)=O)C(F)(F)F)[nH]c2cn1	cell-free assay, competition with immobilised ligand	1 µM	100
FC(F)(F)Oc1cccc(-c2cnc3ccc(-c4ccncc4)nn23)c1	binding, competition with immobilised ligand	5 µM	99
N[C@@H]1CCN(c2nccc(-c3cnn4ncccc34)n2)C1	binding	1 µM	95
O=C(NCCCN1CCOCC1)c1ccc(Nc2ncc(Cl)c(-c3ccc(Cl)s3)n2)cc1	binding, competition with immobilised ligand	1 µM	100
CS(=O)(=O)c1cc(C2(NC(=O)c3cncc4c3cnn4-c3ccc(F)cc3)CC2)ccn1	cell-free assay, competition with immobilised ligand	1 µM	99
C=CC(=O)N1CCC(C(=O)NCC(=O)N2CCN(c3nc(-c4cnc(N)nc4C(F)F)nc(N4CCOCC4)n3)CC2)CC1	binding, competition with immobilised ligand	1 µM	99
C[C@@]1(Cc2ccc(C#N)cc2)C(=O)N(c2cc(Cl)cc(Cl)c2)c2ncc(C(=O)NC3(c4nc(C5CCC5)no4)CC3)n21	cell-free assay, competition with immobilised ligand	1 µM	92
O=C(c1ccc(Nc2ncc(Cl)c(-c3ccc(Cl)s3)n2)cc1)N1CCC(N2CCCC2)CC1	binding, competition with immobilised ligand	1 µM	100
Cc1cnn2ncc(-c3ccnc(N(C)C)n3)c2c1	binding	1 µM	100
O=c1nc(-c2ccccn2)sc2ccccc12	binding, competition with immobilised ligand	1 µM	82
CN(C)c1nccc(-c2cnn3ncccc23)n1	binding	1 µM	90
O=C(Nc1c[nH]nc1C(=O)NC1CCNCC1)c1cc(F)cc(F)c1	binding, competition with immobilised ligand	1 µM	100
